From publication PMC6422681 (Science signaling, 2018)
Counter-ions that a name gives are not always drawn.

Columns and labels:
ERK1/2 = ERK1/2 phosphorylation assay; type: cell-based, human; conditions: Jurkat cells, 30 nM CXCL12, time points up to 30 min
CXCR4 [1] = test: PRESTO-Tango assay of BA2 recruitment to CXCR4; type: cell-based; conditions: HTLA cells, increasing CXCL12 with 1 μM AMD3100 or 10 μM X4-2-6, 1 hour, 37°C
Method in brief: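 HTLA cells were lipofected with Tango plasmids. After one day they were plated on poly-L-lysine-coated wells and allowed to attach 4 h before treatment with CXCL12 plus vehicle or test compound. Read-out was luminescence after adding a 1:5 mix of Bright-Glo with HBSS/20 mM Hepes and incubating at room temperature.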

Gαi = test: GTP loading of Gαi; type: cell-based, human; conditions: Jurkat cells
CXCR4 [2] = biological target: T1, CXCR4 (Homo sapiens, UniProt P61073); test: Flow cytometry of CXCR4 cell surface expression on Jurkat cells; type: cell-based
CXCR4 [3] = biological target: T1, CXCR4; conditions: Jurkat cells, 72 hours, fig. S1
CXCR4 [4] = biological target: T1, CXCR4; test: CXCR4 phosphorylation assay; type: cell-based; conditions: Jurkat cells, 1 μM AMD3100 or 10 μM X4-2-6 for 30 min, then 30 nM CXCL12 for 30 min
CXCR4 [5] = biological target: T1, CXCR4; test: Transwell chemotaxis of Jurkat cells toward CXCL12; type: cell-based; conditions: Jurkat cells treated 1 hour with 80 μM dynasore, 30 nM CXCL12
CXCR4 [6] = biological target: T1, CXCR4; test: Flow cytometry of CXCL12-stimulated CXCR4 endocytosis in Jurkat cells; type: cell-based; conditions: 30 nM CXCL12, antagonist 30 min before
Method in brief: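 Jurkat cells (1×10^5), serum-starved 6 hours, got vehicle or antagonist 30 min before 30 nM CXCL12. At set times, washed three times in ice-cold PBS/1% BSA, stained 20 min with PE-anti-CXCR4 (4G10 or 12G5) or isotype controls, and fixed in 4% paraformaldehyde. Surface CXCR4 read by flow cytometry against CXCL12 alone. Means ± SD; three experiments in triplicate.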

CXCR4 [7] = biological target: T1, CXCR4; test: cAMP concentration by ELISA in Jurkat cells; type: cell-based; conditions: 100 μM forskolin, 30 nM CXCL12
Method in brief: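 Jurkat cells (5×10^6), serum-starved 6 hours in RPMI 1640 with penicillin-streptomycin and L-glutamine. Steps: 100 μM forskolin or vehicle 30 min; then vehicle or antagonists 30 min; then 30 nM CXCL12 30 min. cAMP measured in lysates by direct ELISA; relative change calculated. Means ± SD of three independent experiments, six replicates per condition.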

T1 sequence (P61073 whole entry): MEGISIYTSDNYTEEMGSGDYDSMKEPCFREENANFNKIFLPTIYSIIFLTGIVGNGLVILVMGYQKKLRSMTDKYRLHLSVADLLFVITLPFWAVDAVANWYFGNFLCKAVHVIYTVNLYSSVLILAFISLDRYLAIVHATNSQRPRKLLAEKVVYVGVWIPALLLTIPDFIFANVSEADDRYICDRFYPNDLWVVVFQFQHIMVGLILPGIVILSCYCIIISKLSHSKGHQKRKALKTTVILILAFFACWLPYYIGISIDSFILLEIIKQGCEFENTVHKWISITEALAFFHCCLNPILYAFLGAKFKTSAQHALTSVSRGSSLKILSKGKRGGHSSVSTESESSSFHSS

Structure (SMILES) | pERK1/2 (Thr202/Tyr204) generation after CXCL12 (ERK1/2) | increase of CXCL12 EC50 for BA2 recruitment (CXCR4 [1]) | amount of Gαi-GTP in CXCL12-treated cells (Gαi) | CXCR4 cell surface expression after prolonged exposure (CXCR4 [2]; 72 hours, compared to vehicle-treated cells) | total CXCR4 protein amount (CXCR4 [3]) | phosphorylation of Ser324/325 or Ser339 in the C terminus of CXCR4 (CXCR4 [4]) | potency of AMD3100 to inhibit chemotaxis after dynasore treatment (CXCR4 [5]) | CXCL12-mediated CXCR4 internalization (endocytosis) (CXCR4 [6]) | cAMP amounts in forskolin and CXCL12 treated cells (CXCR4 [7]) | CXCR4 cell surface expression after dynasore (CXCR4 [2]; 80 μM dynasore for 1 hour, antibody clone 4G10)
c1cc(CN2CCCNCCNCCCNCC2)ccc1CN1CCCNCCNCCCNCC1 [AMD3100, AMD3100 octahydrochloride hydrate] | inhibited both early and late peaks in pERK1/2 generation | more than 3500 fold | reduced the amount of Gαi-GTP | increased cell surface CXCR4 expression | increased the total CXCR4 protein amount | inhibited this posttranslational modification | reduced potency | inhibited CXCL12-mediated receptor internalization | returned cAMP amounts to those observed in cells treated with forskolin alone | –
Nn1cnc2scc(-c3ccc(Cc4ccccc4)cc3)c2c1=O [barbadin] | increased the early and late peaks in pERK1/2 abundance | – | – | – | – | – | – | – | – | –
O=C(N/N=C/c1ccc(O)c(O)c1)c1cc2ccccc2cc1O [dynasore] | – | – | – | – | – | – | – | – | – | increased CXCR4 cell surface expression
